Scp-1 inhibitor: Scp-1 (human) phosphatase inhibition. 340,000 tested, 0.88% active. Recombinant Scp1, phosphopeptide, malachite green phosphate absorbance. AID 493091. inhibition, % at 20 µM. Q9GZU7;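 active = inhibition above about 50% at 20 µM, limit read from the data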;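 also: plate controls were DMSO wells with enzyme for no effect and wells lacking enzyme for full effect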
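Test system: SCP-1 phosphatase catalytic domain, residues 76-261 | Compound dosing: One concentration, 20 µM, with 1.0% DMSO | Schedule: 45 min room-temperature reaction, 5 min colour, 30 min stabiliser | Detection: Absorbance at 630 nm | Read-out basis: % inhibition of SCP-1 phosphate liberation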
LMPTP block: blocks human LMPTP phosphatase; P24666; recombinant LMPTP-A, OMFP fluorogenic substrate, fluorescence intensity; inhibition, % at 20 µM; 360,000 tested, 0.22% active;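 active = compounds that cut the enzyme signal by at least half of the control window in the single-dose screen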;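 also: plate controls were DMSO wells with enzyme plus substrate for no effect and substrate without enzyme for full effect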
Target sequence (P24666 whole entry, looked up): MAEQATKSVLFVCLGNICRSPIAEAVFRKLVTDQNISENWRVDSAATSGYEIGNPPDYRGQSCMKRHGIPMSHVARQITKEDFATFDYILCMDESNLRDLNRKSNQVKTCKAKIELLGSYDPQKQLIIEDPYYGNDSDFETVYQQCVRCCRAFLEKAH
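Assay system: LMPTP-A enzyme. Input: 0.625 nM LMPTP-A final. Probe or stimulus: 400 µM OMFP. Compound dosing: single 20 µM dose. Schedule: 50 min dark incubation at room temperature. Detection: fluorescence intensity of OMFP turnover product. Read-out: percent inhibition versus substrate-only and uninhibited controls. Benchmarks: no-enzyme low control, uninhibited high control.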
DNMT1 block: blocks human DNA methyltransferase DNMT1 | 360,000 tested, 0.83% active | DNMT1 molecular beacon, Hinp1I cleavage, fluorescence | inhibition (reported as % activation of signal), % at 10 µM | P26358; in the data active = inhibition above about 50%
GRK2 aptamer HTS: blocks RNA aptamer binding to human GRK2; P25098; bead flow cytometry, FAM-aptamer displacement from GRK2; inhibition of aptamer binding, % at 10 µM; 330,000 tested, 0.59% active; AID 488847;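 active = inhibition of aptamer binding above 40%, roughly 3 SD of noise, on plates passing a quality check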;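 also: median bead fluorescence of bound FAM aptamer so fluorescent compounds give negative values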
SUMO1-SIM PPI: alters human SUMO1 binding to SIM partners | P63165 | SUMO1 binding to a labelled peptide, TR-FRET, 1 h | inhibition, % at 20 µM | 360,000 tested, 0.33% active; in the data active = inhibition above about 37%
STEP inh: inhibitors of human striatal-enriched phosphatase STEP; P54829; 360,000 tested, 0.25% active; AID 588621; recombinant STEP, OMFP fluorogenic substrate, fluorescence; inhibition, % at 20 µM;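 active = inhibition at 20 µM, scaled per plate between control wells, above about 37%, limit read from the data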;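 also: 0% = DMSO with enzyme and substrate and 100% = substrate only without enzyme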
Target sequence (P54829 whole entry, looked up): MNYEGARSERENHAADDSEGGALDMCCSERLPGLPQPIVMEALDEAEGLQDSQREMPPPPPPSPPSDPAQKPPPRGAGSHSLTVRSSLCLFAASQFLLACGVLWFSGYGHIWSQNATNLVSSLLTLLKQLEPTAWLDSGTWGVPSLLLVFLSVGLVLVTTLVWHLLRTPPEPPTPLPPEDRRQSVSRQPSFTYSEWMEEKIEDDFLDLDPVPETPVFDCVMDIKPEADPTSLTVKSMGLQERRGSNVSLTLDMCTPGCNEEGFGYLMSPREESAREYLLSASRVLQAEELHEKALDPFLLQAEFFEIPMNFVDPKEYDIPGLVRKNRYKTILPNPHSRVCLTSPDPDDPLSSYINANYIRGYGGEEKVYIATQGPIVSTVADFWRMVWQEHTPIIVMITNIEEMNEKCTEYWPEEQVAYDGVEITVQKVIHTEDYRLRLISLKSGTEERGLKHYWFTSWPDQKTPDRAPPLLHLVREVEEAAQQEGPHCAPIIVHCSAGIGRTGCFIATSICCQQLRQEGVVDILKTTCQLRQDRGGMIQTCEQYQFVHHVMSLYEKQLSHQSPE
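Also added – OMFP at 25 µM · Test system – STEP tyrosine phosphatase · Technique – FITC-channel fluorescence of OMFP product · Schedule – 20 min at room temperature, dark · Evaluation – control-normalized % inhibition with plate pattern correction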
Scp1 confirm: Scp-1 (human) inhibition, single-dose confirmed; recombinant SCP-1 catalytic domain, phosphate release, malachite green absorbance; inhibition, % at 20 µM; shares compounds with Scp-1 inhibitor; AID 540281; 2,500 tested, 61% active;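 also: plate controls were DMSO with enzyme for no effect and buffer wells lacking enzyme for full effect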
MG interference: colorimetric interference in Scp-1 counter-screen. shares compounds with Scp-1 inhibitor. Colorimetric interference counterscreen, malachite green absorbance 630 nm. apparent inhibition (interference), % at 20 µM. 2,500 tested, under 10 active. AID 540313;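 also: compounds added after enzyme reaction finished so only phosphate colour detection is probed; plate controls were DMSO wells with completed Scp-1 reaction for no effect and substrate wells lacking enzyme for full effect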
Scp1 DSF: validation of human Scp-1 inhibitors by thermal shift binding. shares compounds with Scp-1 inhibitor. Recombinant SCP1, Sypro Orange thermal shift Tm. thermal shift relative to vanadate control, % at 40 µM. 1,500 tested, 25% active;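 active = substances whose mean melting-temperature shift, as a percentage of the reference inhibitor's shift, reaches about 5.3%, limit read from the data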;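 also: 0% = Tm of DMSO wells and 100% = Tm with sodium orthovanadate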
Beacon interf DR: beacon fluorescence artifact, dose response counter-screen; IC50, µM; shares compounds with DNMT1 block; molecular beacon fluorescence, spectral interference counter-screen; 200 tested, under 10 active; call rule not given here
DNMT1 inh conf: confirmation of human DNMT1 inhibitors | DNMT1 molecular beacon HinP1I cleavage, fluorescence | 2,300 tested, 8% active | inhibition, % at 10 µM | AID 602385 | shares compounds with DNMT1 block;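 active = average inhibition of at least 30% in the single-concentration confirmation test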
Beacon interf: beacon fluorescence artifact counter-screen | shares compounds with DNMT1 block | DNMT1 molecular beacon spectral interference counterscreen, fluorescence 485/520 | activation (fluorescence interference), % at 10 µM | 2,300 tested, 1% active | AID 602387;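 active = activation of at least 30% at 10 µM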;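 also: DNMT1 catalytic domain with a HinP1I cleavage step and a FAM/dabcyl DNA beacon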
Numbers without * were called inactive; . = not tested or not shown. In the library only some 2.2% were active in any assay of this set; here they are far more common.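 The calls were made as follows, unless noted: active = inhibition of at least 30% at 20 µM; inactive = the rest.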

SMILES	Scp-1 inhibitor	LMPTP block	DNMT1 block	GRK2 aptamer HTS	SUMO1-SIM PPI	STEP inh	Scp1 confirm	MG interference	Scp1 DSF	others
CC1(C)CC(CCC(=O)NC(=S)Nc2ccccc2Cl)C(=O)O1 (stereo not drawn)	-8.6	-0.8	2.2	3.0	2.9	-0.6	-10.5	-15.6	.
N#C/C(=C/c1ccc(OC(=O)c2ccc(Br)s2)cc1)c1nc2ccccc2[nH]1	95.8*	32.3	84.8*	.	8.1	27.3	80.2*	-4.0	-5.1	DNMT1 inh conf=2.6;Beacon interf=-5.8
O=C1C2CC=C(Cl)CC2C(=O)N1CCN1CCOCC1 (stereo not drawn)	-2.2	-4.5	4.2	0.0	8.3	3.2	.	.	.
Cc1cccc(CN2CCN(C3CN(Cc4cn(Cc5ccccc5C(F)(F)F)nn4)S(=O)(=O)C3)CC2)c1 (stereo not drawn)	.	-0.1	5.2	.	5.9	1.3	.	.	.
O=C(C[C@H]1C(=O)N(Cc2ccccc2)C[C@@H]1Cc1ccccc1)Nc1ccc(Br)cc1	.	1.9	-4.0	.	4.8	-1.5	.	.	.
CCOc1ccc(N=C2NC(=O)S/C2=C\c2ccc(OC)cc2)cc1	61.4*	44.1	63.9*	0.0	-3.8	16.2	77.9*	-2.7	2.6	DNMT1 inh conf=2.8;Beacon interf=3.6
O=C(/C=C/[C@H]1O[C@@H](n2ccc(=O)[nH]c2=O)[C@H](O)[C@@H]1O)N[C@@H](Cc1ccccc1)C(=O)O	.	-0.7	7.3	.	1.2	0.6	.	.	.
CC1(C(=O)NS(=O)(=O)c2cccc(C#N)c2)CCN1C(=O)c1cccc2ccccc12 (stereo not drawn)	.	-3.1	5.6	.	1.8	-3.2	.	.	.
O=C(COC(=O)c1cncc(Br)c1)NCc1ccco1	88.1*	9.0	102.2*	2.0	63.2*	13.7	54.1*	-20.2	-9.6	DNMT1 inh conf=4.7;Beacon interf=2.7
CC1=NOC(=O)/C1=C\c1ccc(-c2ccc(Cl)c(C(=O)O)c2)o1	66.9*	4.1	82.0*	.	18.4	34.5	57.7*	-18.1	2.2	DNMT1 inh conf=9.5;Beacon interf=-0.5
c1coc(-c2nnc3sc(Cc4cccs4)nn23)c1	86.3*	26.4	66.5*	2.0	18.9	4.2	60.7*	-11.4	1.1	DNMT1 inh conf=0.4;Beacon interf=-0.7
CCC(=O)N1CCc2cc(S(=O)(=O)NCCC(=O)N3CCN(c4cccc(C)c4)C(C)C3)ccc21 (stereo not drawn)	-11.0	-0.8	-0.5	0.0	8.6	-1.4	.	.	.
COc1ccc(C(N)c2csc(Nc3ccc(C(=O)NCCCO)cn3)n2)cc1 (stereo not drawn)	.	-1.7	-13.5	.	-1.6	-0.7	.	.	.
Cc1nnn(-c2nonc2N)c1C(=O)N/N=C/c1ccccc1O	51.0*	35.9	78.9*	0.0	3.0	11.1	63.5*	-12.3	-3.5	DNMT1 inh conf=11.9;Beacon interf=-1.4
Cc1ccc(NC(=O)CN(C)C(=O)c2cccc(-n3cccc3)c2)cc1	91.2*	18.1	99.8*	.	48.0*	9.3	72.0*	-5.2	2.0	Beacon interf DR=>99;DNMT1 inh conf=34.3*;Beacon interf=2.3
CC(=O)Nc1cccc(-c2ccnc3c2CC(C(=O)Nc2ccc(Cl)cc2)O3)c1 (stereo not drawn)	.	0.7	-1.5	.	-9.5	-1.3	.	.	.
O=C(Cc1cccs1)Nc1nnc(Cc2ccccc2)s1	81.6*	42.2	99.2*	12.0	4.9	12.0	75.8*	-8.5	4.4	DNMT1 inh conf=7.9;Beacon interf=2.4
COC(=O)c1cc2occc2n1Cc1nc(-c2ccc(Cl)cc2)oc1C	-10.3	0.6	1.3	2.0	0.9	0.1	.	.	.
COC(=O)[C@@]12C[C@@H](CC(=O)N3CCC(c4ccccc4)CC3)C(=O)N(Cc3ccc4c(c3)OCO4)C1=CCC(C)(C)C2	.	8.9	.	.	-0.5	.	.	.	.
CCOC(=O)[C@]12CCC=C1N(Cc1cccc3ccccc13)C(=O)[C@H](CC(=O)N1CCSCC1)C2	.	1.8	.	.	1.2	.	.	.	.
CCc1oc(C(=O)O)cc1CN(CC)CC	-8.0	-2.0	0.6	3.0	0.3	-0.1	.	.	.
O=C(/C=C/c1ccc(Cl)c([N+](=O)[O-])c1)Nc1ccc(N2CCCC2)cc1	88.1*	10.7	87.6*	32.0	-1.9	8.5	77.3*	-14.0	6.0*	DNMT1 inh conf=2.0;Beacon interf=-1.2
Cc1ccc(NC(=O)CN(C)C(=O)c2cc(-c3ccco3)nc3ccccc23)cc1	75.7*	25.2	75.3*	83.0*	12.4	4.5	67.8*	-12.6	6.2*	DNMT1 inh conf=11.2;Beacon interf=4.6
Cc1c(CC(=O)NCCCC(=O)O)c(=O)oc2cc3oc4c(c3cc12)CCCC4	-12.3	0.5	-2.2	0.0	1.0	1.3	.	.	.
Cc1ccc(-n2nc(-c3ccco3)cc2C(=O)O)cc1	66.0*	8.9	156.3*	0.0	25.0	24.5	58.4*	-15.9	7.0*	DNMT1 inh conf=15.5;Beacon interf=-1.1
SMILES	Scp-1 inhibitor	LMPTP block	DNMT1 block	GRK2 aptamer HTS	SUMO1-SIM PPI	STEP inh	Scp1 confirm	MG interference	Scp1 DSF	others
COc1ccc2c(=O)c3c(=O)n(Cc4ccco4)c(-c4ccco4)nc3oc2c1	91.6*	47.1	86.3*	12.0	13.4	20.0	74.2*	-1.9	4.4	DNMT1 inh conf=4.1;Beacon interf=2.4
CCNc1nc(NC(C)C)nc(NS(=O)(=O)c2ccc(C)cc2)n1	0.1	0.5	1.0	0.0	1.5	0.7	.	.	.
CCCCCOc1ccc(/C=C/c2c([N+](=O)[O-])c(=O)n(C)c(=O)n2C)cc1	-7.5	1.8	4.9	18.0	-4.8	2.4	.	.	.
CN1CCN(C(=O)C[C@H]2C[C@H]3c4cc(NC(=O)NC5CCCCC5)ccc4O[C@H]3[C@@H](CO)O2)CC1	.	-2.4	-2.5	.	4.7	2.1	.	.	.
O=C(N/N=C/C(Cl)=C/c1ccc([N+](=O)[O-])cc1)C(=O)Nc1ccccc1C(=O)O	39.9	2.0	-13.4	.	1.2	3.8	.	.	.
N=C1S/C(=C\c2ccccc2F)C(=O)N1c1ccc(F)cc1	87.5*	38.3	60.1*	0.0	-2.6	18.5	-5.9	-9.3	.	DNMT1 inh conf=2.7;Beacon interf=-1.0

High-throughput results (PubChem)
